From PubChem
UCH37 inh: inhibitors of human UCH37 deubiquitinase, primary screen, biochemical, Ub-AMC cleavage, fluorescence; Ubiquitin carboxyl-terminal hydrolase isozyme L5 (Homo sapiens), Q9Y5K5; purified proteasome/UCH37; inhibition, % (test concentration not listed); actives 0.33% (n = 330,000); AID 588478, 2011;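 active = mean inhibition over replicate wells above about 20%, limit read from the data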;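 note: 0% = compound-free wells with enzyme and 100% = wells lacking proteasome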
Target sequence (Q9Y5K5 whole entry, looked up): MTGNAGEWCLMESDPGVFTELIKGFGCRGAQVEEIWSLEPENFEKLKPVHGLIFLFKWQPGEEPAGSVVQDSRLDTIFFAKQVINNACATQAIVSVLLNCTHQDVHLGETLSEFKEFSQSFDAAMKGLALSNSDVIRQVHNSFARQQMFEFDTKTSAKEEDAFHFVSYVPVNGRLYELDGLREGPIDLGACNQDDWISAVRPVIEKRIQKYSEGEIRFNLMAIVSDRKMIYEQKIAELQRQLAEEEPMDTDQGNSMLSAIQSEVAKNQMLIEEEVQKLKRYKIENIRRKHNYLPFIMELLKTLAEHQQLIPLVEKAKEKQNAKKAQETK
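Schedule: 30 min plus 25 min, room temperature / Material: human UCH37 within purified proteasomes / Technique: AMC fluorescence intensity at 355/460 nm / Buffer or medium: pH 7.4 Tris-HCl (50 mM) with ovalbumin, ATP-MgCl2, DTT / Controls: wells without proteasome as full block, compound-free enzyme plus substrate as uninhibited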
PG9 binder: binders of HIV-1 gp120 antibody PG9, primary screen, biochemical, TR-FRET. HIV-1 gp120 / PG9 antibody interaction. TR-FRET gp120-PG9 antibody binding. inhibition, % at 6.7 µM. actives 0.43% (n = 360,000); in the data active = inhibition above about 8.5%
Rce1 inh: yeast Rce1p protease inhibitors, primary screen, biochemical, fluorescence, cell-free homogeneous. yeast membranes, quenched prenylated peptide cleavage fluorescence. actives 0.27% (n = 290,000). calls only. CAAX prenyl protease 2 (Saccharomyces cerevisiae (strain ATCC 204508 / S288c)), Q03530;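 active = fall in fluorescence gain of 50% or more versus controls, with final raw signal at or below 3038400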;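 note: plate controls were neutral control wells for no effect and wells lacking membranes for full effect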
Target sequence (Q03530 whole entry, looked up): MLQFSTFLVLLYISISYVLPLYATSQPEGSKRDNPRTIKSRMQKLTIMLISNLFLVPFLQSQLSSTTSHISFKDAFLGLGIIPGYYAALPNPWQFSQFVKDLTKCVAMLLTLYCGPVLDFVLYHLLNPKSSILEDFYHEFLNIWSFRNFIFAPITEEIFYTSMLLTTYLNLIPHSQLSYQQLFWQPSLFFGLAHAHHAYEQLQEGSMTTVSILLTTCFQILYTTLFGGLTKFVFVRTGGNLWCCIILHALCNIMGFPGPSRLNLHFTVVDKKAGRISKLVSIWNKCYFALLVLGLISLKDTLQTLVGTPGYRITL
CR mimetic SO: reduction of superoxide in aged yeast, primary screen, HTS; S. cerevisiae aged cells, superoxide DHE fluorescence; active compounds read low; superoxide response (% of plate mean), % at 10 µM; actives 0.18% (n = 330,000);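 active = superoxide response under a set limit, about three screen SD below normal, cut at about 65% in these data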;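 note: yeast aged for seven days with compound at 30 °C before DHE staining; 100% = average MFI of all compound-treated wells on the plate with controls excluded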
Rev-erbA mod: modulators of Rev-erb alpha DNA binding, primary screen, biochemical, FITC-DNA, fluorescence polarization, uHTS; Nuclear receptor subfamily 1 group D member 1 (Homo sapiens), P20393; Rev-erbα–FITC-DNA binding, 90 min; activity, % at 10 µM; actives 0.79% (n = 370,000);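 active = activity above about 14%, limit read from the data; passing the limit was not always enough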;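 note: 0% = DMSO wells with 35 nM protein and 100% = DMSO wells with 750 nM protein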
MIN6 prolif: inducers of MIN6 beta-cell proliferation, primary screen, ATP luminescence, uHTS; MIN6 cells proliferation, ATPlite luminescence, 48 h; cells starved in 0.2% serum; 100% = growth in 10% serum; proliferation, % at 10 µM; actives 0.29% (n = 330,000);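 active = compounds whose signal lies at least 3.5 SD above the mean of all wells on their plate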;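 note: 0% = DMSO-treated cells in low-serum medium and 100% = 10% serum control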
Numbers without * were called inactive; i = inactive; nt = not tested or not shown; + = active, no number. Shown are actives, neighbours in structure and some others; about 1.9% of the full set was active somewhere.

SMILES	UCH37 inh	PG9 binder	Rce1 inh	CR mimetic SO	Rev-erbA mod	MIN6 prolif
COc1ccc(C(=O)c2c(N)sc3c2CCN(C)C3)cc1	4	1	i	107	-2	8.0*
CCCCCCSc1cc(-c2nc3cc(C)ccn3c2NC2CCCCC2)ccc1OC	-147	1	i	104	1	-8
COc1ccc(C(C(=O)NC2CCCCC2)N(C(=O)c2snc(C(N)=O)c2N)c2ccc(OC)cc2OC)cc1 (centres undefined)	-23	1	+	89	5	-1
Nc1nc(NC(=O)c2ccc(F)cc2)ns1	27*	-1	i	101	-5	1
CN(C)CCCNC(=O)CCc1nc2ccccc2c(=O)[nH]1	20*	-1	i	96	5	2
CCOC(=O)c1c(CN(C)C)n(C)c2c(O)c(N=NC(N)=O)c3ccc(Br)cc3c12	52*	-2	i	105	-6	-6
O=C(NC1CCCC1)C(c1ccncc1)N(C(=O)c1csnn1)c1cccc(Cl)c1 (centres undefined)	7	-1	nt	117	-1	2
Clc1cc(Br)ccc1OCCOCCN1CCOCC1	29*	1	i	94	-4	-4
C/C=C(/C)C(=O)O[C@@H]1[C@H](OC(=O)C=C(C)C)c2c(ccc3ccc(=O)oc23)OC1(C)C	0	3	i	97	-7	6
NC(=O)c1nsc(C(=O)N(c2ccccc2F)C(C(=O)NCc2ccccc2)c2ccc(O)cc2)c1N (centres undefined)	-110	-2	+	89	0	0
COc1cccc(C=Cc2nccc3ccccc23)c1OC	nt	-1	nt	nt	-5	nt
COC(=O)c1cc[n+](CC(=O)c2ccccc2)cc1	23*	0	i	102	3	-2
O=C1c2ccccc2C(=O)N1CSc1nnc(Nc2ccccc2F)s1	0	-2	i	61*	5	0
O=C(Nc1cccc2ncccc12)c1cccnc1	-1	1	+	88	-2	2
CSc1ccc(C=Nn2c(C)cc(C)cc2=O)cc1	11	nt	nt	nt	nt	nt
CCc1ccccc1NC(=S)N(CCCN(C)C)Cc1cc2cc3c(cc2[nH]c1=O)OCO3	-171	1	+	102	-1	-1
O=C1CCCN1S(=O)(=O)c1ccc(F)cc1	3	-1	i	95	-3	-3
Cc1ccc(S(=O)(=O)/N=C2\C(=O)c3ccccc3C([O-])=C2n2cc[n+](CCC(C)C)c2)cc1	31*	nt	i	156	nt	-3
O=C(O)c1cc(N2N=C(C(F)(F)F)/C(=C/C=C/c3ccco3)C2=O)ccc1Cl	21*	-1	nt	nt	-33	nt
Cc1ccc(-n2nc3c(n2)C(=NO)CCC3=NO)cc1	-2	nt	nt	nt	nt	nt
S=c1[nH]ncc2ccccc12	9	0	i	88	4	1
COc1cccc(Cn2cccc(NC(=O)Nc3cccc(C#N)c3)c2=O)c1	2	2	i	78	-5	-3
CCC(=O)Nc1ccc(C(=O)NN=Cc2ccccc2[N+](=O)[O-])cc1	3	nt	nt	nt	nt	nt
CC(C)=CC(=O)Nc1nnc(C)s1	28*	1	i	95	0	-2
COc1ccccc1NC(=O)/C(=C\c1cccnc1)NC(=O)c1ccccc1	2	-3	nt	107	-4	0
SMILES	UCH37 inh	PG9 binder	Rce1 inh	CR mimetic SO	Rev-erbA mod	MIN6 prolif
COc1ccc2c(-c3ccccc3)cc(=S)[nH]c2c1	3	1	i	98	-1	-4
Cc1ccc(NC(=O)c2cc(-c3ccc4c(c3)OCO4)on2)cc1	-28	0	i	96	11	1
COc1ccc(C=NNC(=O)c2cc(O)c(O)c(O)c2)cc1COc1ccc(C(=O)OCC(C)C)cc1	5	nt	nt	nt	nt	nt
COc1ccc(/C=C/C(=O)NC(=S)NNC(=O)c2cnccn2)cc1	nt	0	i	31*	-5	-2
CNC(=S)N/N=C/c1cn(Cc2c(F)cccc2Cl)c2ccccc12	nt	-2	+	96	3	0
NCCCn1c(C(=O)c2cc(Cl)c(N)c(Cl)c2)c2ccc(C(F)(F)F)cc2[n+]1[O-]	6	-1	+	88	7	-6
Cc1ccc(-c2nnc(Nc3ccc(CC(N)=O)cc3)c3ccccc23)cc1S(=O)(=O)NCCO	6	-1	i	91	3	-2
COC(=O)c1ccc2nc(NC(=O)C(C)(C)C)sc2c1	3	0	i	101	6	-6
O=C1NC(c2ccc(Br)cc2)Nc2ccccc21 (centres undefined)	-312	1	+	105	3	-1
Cc1cc(N2CCN(C(c3ccccc3)c3ccccc3)CC2)n2ncnc2n1	4	1	+	98	-6	-3
CC(C=NNC(=S)Nc1cccc(S(=O)(=O)N(C)C)c1)c1ccccc1 (centres undefined)	1	nt	nt	nt	nt	nt
CCn1cc(/C=C(\NC(=O)c2ccccc2Cl)C(=O)N2CCOCC2)c2ccccc21	8	-2	+	86	9	2
CCOc1cc(/C=C2\SC(=O)N(CC(=O)Nc3ccccc3F)C2=O)cc([N+](=O)[O-])c1O	23*	-1	i	120	1	-1
CCN(C(=O)COC(=O)c1cn(-c2ccccc2)nc1-c1ccccc1)C1CCS(=O)(=O)C1 (centres undefined)	0	1	+	113	-7	-3
O=C(c1cnc(Cl)c(Cl)c1)N1CCC(Cc2ccccc2)CC1	3	-1	+	94	-1	-3
CCOC(=O)/C(C#N)=C1/C=CN(c2ccc(C)cc2)C=N1	11	-2	i	87	-3	3
CC1(C)CC2CC(C)(CN2C(=O)c2cc(-c3ccc(F)cc3)on2)C1 (centres undefined)	1	0	nt	93	-3	-2
COCCN1C(=O)N[C@@H](c2ccccc2)[C@@H](C(=O)OC)[C@H]1C	22*	0	i	82	-3	-3
O=C(NN=CC1CC=CCC1)c1ccc(O)cc1O (centres undefined)	3	nt	nt	nt	nt	nt
COc1ccc(C(C)=NNC(=O)C(c2ccncc2)N2CCOCC2)cc1 (centres undefined)	3	nt	nt	nt	nt	nt
N#Cc1ccc(NN=Cc2ccccc2)c([N+](=O)[O-])c1	3	nt	nt	nt	nt	nt
